Results collected from several papers.
Each line is one published result; the experiments were not run side by side.
Read-out: enzyme activity
ABL1: Tyrosine-protein kinase ABL1 (ABL1, Homo sapiens, UniProt P00519)

| SMILES | target | mode | method | concentration | remaining activity |
| --- | --- | --- | --- | --- | --- |
| CC(C)(C)c1nc2c(s1)c1nc(N)ncc1c1ccc(NS(=O)(=O)c3c(F)cccc3F)c(F)c12 | ABL1 | inhibitor | radiometric | 1 µM | 93% |
| Cc1ccc(NC(=O)c2ccc(C)c(C(F)(F)F)c2)cc1C#Cc1nn(C2CCC(O)CC2)c2ncnc(N)c12 (stereo not drawn) | Tyrosine-protein kinase ABL1 (ABL1, Homo sapiens, UniProt P00519, Q252H) | – | – | 10 µM | 2% |
| COc1cc(Nc2cnc(C#N)c(O[C@H](C)CN(C)C)n2)ncc1-c1cnn(C)c1 | ABL1 | inhibitor | radiometric | 1 µM | 83% |
| Cc1[nH]c(/C=C2\C(=O)Nc3ccc(F)cc32)c(C)c1C(=O)N[C@H]1CCN(C(=O)N(C)C)C1 | ABL1 | inhibitor | – | 1 µM | 107% |
| Cc1cnc(NC2CCOCC2)nc1-n1cnc(C(=O)NC(CN)c2cc(F)cc(Cl)c2)c1 (stereo not drawn) | ABL1 | inhibitor | radiometric | 1 µM | 103% |
| CCCOc1ccc(OC)c(F)c1C(=O)c1ccc(C(=O)N[C@@H]2CNC[C@H]2NC(=O)c2ccc3[nH]ncc3c2)cc1 | ABL1 | inhibitor | – | 10 µM | 80% |
| O=C(Nc1cnn(-c2csc(C(=O)NC3COC3)c2)c1)Nc1ccccc1Cl | ABL1 | inhibitor | – | 5 µM | 83.4% |
| CC(C)(O)[C@H]1CC[C@H](Nc2ccc3ncc(-c4cccc(C(F)(F)F)c4)n3n2)CC1 | ABL1 | inhibitor | – | 1 µM | 69.8% |
| CCN(CC)c1ccc(C2=NNC(=O)CC2C)cc1[N+](=O)[O-] (stereo not drawn) | ABL1 | inhibitor | – | 10 µM | 87% |
